Measurements: ChEMBL document CHEMBL4364297, “Probing the Ligand-Binding Pocket of BTN3A1” (J Med Chem, 2019)
One block for each molecule: values may come before it. Activity calls are given as the source filed them. The rule behind the calls is not given here.

Key:
[1] = target: T1, Butyrophilin subfamily 3 member A1 (Homo sapiens, UniProt O00481); test: Displacement of GDP-BODIPY from C-terminal 6His-tagged BTN3A1 B30.2 domain (unknown origin) expressed in Escherichia coli BL21 (DE) measured after 60 mins by fluorescence polarization assay
Target sequence in this assay (O00481 whole entry): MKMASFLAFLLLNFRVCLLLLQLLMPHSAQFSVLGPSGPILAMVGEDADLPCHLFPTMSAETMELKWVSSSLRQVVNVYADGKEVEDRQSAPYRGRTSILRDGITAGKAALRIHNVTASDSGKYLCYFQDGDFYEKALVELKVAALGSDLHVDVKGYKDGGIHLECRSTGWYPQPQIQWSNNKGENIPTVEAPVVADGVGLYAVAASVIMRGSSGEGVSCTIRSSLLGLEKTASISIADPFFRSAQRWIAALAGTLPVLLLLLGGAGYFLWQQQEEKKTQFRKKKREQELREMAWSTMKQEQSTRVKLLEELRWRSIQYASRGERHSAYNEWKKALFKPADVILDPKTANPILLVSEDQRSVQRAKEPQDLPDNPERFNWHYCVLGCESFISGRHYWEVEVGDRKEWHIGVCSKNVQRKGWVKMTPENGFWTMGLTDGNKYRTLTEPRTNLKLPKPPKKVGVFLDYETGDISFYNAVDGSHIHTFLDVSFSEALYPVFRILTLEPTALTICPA

[2] = target: T1, Butyrophilin subfamily 3 member A1; test: Activation of BTN3A1 in human PBMC-derived Vgamma9/Vdelta2 T cells assessed as induction of IL2-stimulated IFNgamma production measured after 48 hrs by ELISA
Target sequence in this assay (O00481 whole entry): as above

[3] = target: Butyrophilin subfamily 3 member A1 (Homo sapiens, UniProt O00481, R448A); test: Displacement of GDP-BODIPY from C-terminal 6His-tagged BTN3A1 R448A mutant (unknown origin) expressed in Escherichia coli BL21 (DE) measured after 60 mins by fluorescence polarization assay
[4] = target: T1, Butyrophilin subfamily 3 member A1; test: Displacement of GDP-BODIPY from C-terminal 6His-tagged BTN3A1 full […] domain (unknown origin) expressed in Escherichia coli BL21 (DE) measured after 60 mins by fluorescence polarization assay
Target sequence in this assay (O00481 whole entry): as above

[5] = target: Butyrophilin subfamily 3 member A1 (Homo sapiens, UniProt O00481, M424A); test: Displacement of GDP-BODIPY from C-terminal 6His-tagged BTN3A1 M424A mutant (unknown origin) expressed in Escherichia coli BL21 (DE) measured after 60 mins by fluorescence polarization assay
Outline: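 GDP-BODIPY probe (750 nM final) was incubated with 10 μM mutant BTN3A1 full intracellular domain in 100 mM NaCl, 50 mM Tris, 5 mM β-mercaptoethanol, pH 7.5. Test ligand was added at varying concentrations, and plates were kept 60 min in the dark. FP was read at 485/535 nm in triplicate, with at least 3 independent experiments. Probe in buffer served as the negative control and probe with protein as the positive control. IC50 was obtained by 4-parameter nonlinear regression.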

[6] = target: Butyrophilin subfamily 3 member A1 (Homo sapiens, UniProt O00481, W421A); test: Displacement of GDP-BODIPY from C-terminal 6His-tagged BTN3A1 W421A mutant (unknown origin) expressed in Escherichia coli BL21 (DE) measured after 60 mins by fluorescence polarization assay
[7] = target: Butyrophilin subfamily 3 member A1 (Homo sapiens, UniProt O00481, R442A); test: Displacement of GDP-BODIPY from C-terminal 6His-tagged BTN3A1 R442A mutant (unknown origin) expressed in Escherichia coli BL21 (DE) measured after 60 mins by fluorescence polarization assay
[8] = target: Butyrophilin subfamily 3 member A1 (Homo sapiens, UniProt O00481, R499A); test: Displacement of GDP-BODIPY from C-terminal 6His-tagged BTN3A1 R499A mutant (unknown origin) expressed in Escherichia coli BL21 (DE) measured after 60 mins by fluorescence polarization assay
[9] = target: T1, Butyrophilin subfamily 3 member A1; test: (§1) Activation of BTN3A1 in human PBMC-derived Vgamma9/Vdelta2 T cells assessed as induction of IL2-stimulated cell proliferation by measuring increase in CD3+ cells up to 100 uM preincubated for 3 days followed by 11 days incubation post compound washout and subsequent IL2 stimulation for every 3 days measured after 14 days by flow cytometry; format: cell-based
Target sequence in this assay (O00481 30-513 limits assumed): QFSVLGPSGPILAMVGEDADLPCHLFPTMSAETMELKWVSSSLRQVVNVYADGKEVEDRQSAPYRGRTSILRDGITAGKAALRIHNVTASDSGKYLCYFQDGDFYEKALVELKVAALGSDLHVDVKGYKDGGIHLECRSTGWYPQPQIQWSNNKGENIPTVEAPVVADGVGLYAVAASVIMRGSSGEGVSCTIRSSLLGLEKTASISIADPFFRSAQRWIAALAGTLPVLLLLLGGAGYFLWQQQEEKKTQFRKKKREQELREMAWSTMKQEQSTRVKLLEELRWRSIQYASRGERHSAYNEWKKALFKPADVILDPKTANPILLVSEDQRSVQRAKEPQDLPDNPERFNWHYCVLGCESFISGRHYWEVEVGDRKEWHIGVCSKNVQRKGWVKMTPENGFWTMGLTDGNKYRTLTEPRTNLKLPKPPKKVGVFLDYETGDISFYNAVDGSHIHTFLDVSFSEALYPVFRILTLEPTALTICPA

[10] = target: T1, Butyrophilin subfamily 3 member A1; test: as §1, with “at 0.1” for “up to 100”, “cytometry relative to control” for “cytometry”; format: cell-based
Target sequence in this assay (O00481 30-513 limits assumed): as above

[11] = Drug uptake in human PBMC assessed as parent compound remaining at 10 uM measured after 6 hrs by UPLC-MS analysis; format: ADME, cell-based; details: PBMC (peripheral blood mononuclear cells), read-out: Drug uptake
Outline: (§2)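 Compound at 10 μM final was added to human PBMCs (1,000,000 cells/mL) suspended in T cell media and incubated. The supernatant was collected and stored at –20 °C, then analysed by UPLC-MS on a C18 column (25% to 80% acetonitrile over 8 min). The integrated molecular-ion signal is reported relative to t = 0.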

[12] = Drug uptake in T cell media assessed as parent compound remaining at 10 uM measured after 48 hrs by UPLC-MS analysis
Outline: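 This was the cell-free control. Compound at 10 μM final was held in T cell media without PBMCs, and loss of the parent compound was followed over time. Supernatant was analysed by UPLC-MS on a C18 column (25% to 80% acetonitrile gradient over 8 min). The molecular-ion integral is expressed relative to t = 0.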

[13] = Drug uptake in human PBMC assessed as parent compound remaining at 10 uM measured after 24 hrs by UPLC-MS analysis; format: ADME, cell-based; details: PBMC (peripheral blood mononuclear cells), read-out: Drug uptake; outline: as §2
[14] = target: T1, Butyrophilin subfamily 3 member A1; test: as §1, with “cells” for “cells up to 100 uM”; format: cell-based
Target sequence in this assay (O00481 whole entry): as the sequence (O00481 whole entry) above

[15] = target: T1, Butyrophilin subfamily 3 member A1; test: as §1, with “at 10” for “up to 100”, “cytometry relative to control” for “cytometry”; format: cell-based
Target sequence in this assay (O00481 30-513 limits assumed): as the sequence (O00481 30-513 limits assumed) above

Butyrophilin subfamily 3 member A1 (Homo sapiens, UniProt O00481, M424A), sequence (O00481 30-513 M424A limits assumed): as the sequence (O00481 30-513 limits assumed) above, with M395A counted along it
Butyrophilin subfamily 3 member A1 (Homo sapiens, UniProt O00481, W421A), sequence (O00481 30-513 W421A limits assumed): as the sequence (O00481 30-513 limits assumed) above, with W392A counted along it
Butyrophilin subfamily 3 member A1 (Homo sapiens, UniProt O00481, R442A), sequence (O00481 30-513 R442A limits assumed): as the sequence (O00481 30-513 limits assumed) above, with R413A counted along it
Butyrophilin subfamily 3 member A1 (Homo sapiens, UniProt O00481, R499A), sequence (O00481 30-513 R499A limits assumed): as the sequence (O00481 30-513 limits assumed) above, with R470A counted along it
Butyrophilin subfamily 3 member A1 (Homo sapiens, UniProt O00481, R448A), sequence (O00481 30-513 R448A limits assumed): as the sequence (O00481 30-513 limits assumed) above, with R419A counted along it

SMILES: C/C(=C\CCP(=O)(O)CP(=O)(O)O)CO
IC50 [1]: 0.103 mM
EC50 ([2]; read-out: EC50): > 100000 nM

SMILES: C/C(=C\CCP(=O)(O)O)CO
IC50 [3]: 3.93 mM
IC50 [1]: 2.56 mM
EC50 ([2]; read-out: EC50): 3400 nM
IC50 [4]: 3.85 mM
IC50 [5]: 3.39 mM
IC50 [6]: 3.19 mM
IC50 [7]: 3.22 mM
IC50 [8]: 3.83 mM

EC50 [2]: Not Active
SMILES: O=P([O-])([O-])OP(=O)([O-])[O-].[Na+].[Na+].[Na+].[Na+] [SODIUM PYROPHOSPHATE]

Activity [9]: inactive
SMILES: CC(C)=CCCCCP(=O)(OCOC(=O)C(C)(C)C)OCOC(=O)C(C)(C)C

Activity [10]: 64%
SMILES: C/C(=C\COP(=O)(O)OP(=O)(O)O)CO

EC50 ([2]; read-out: EC50): 15 nM
remaining at 6 h, 10 µM [11]: 58%
Activity [10]: Active
remaining at 24 h, 10 µM [13]: < 1%
SMILES: C/C(=C\CCP(=O)(OCOC(=O)C(C)(C)C)OCOC(=O)C(C)(C)C)CO
Drug uptake [12]: 63%

EC50 ([2]; read-out: EC50): > 1000 nM
SMILES: C/C(=C\CCP(=O)(CP(=O)(OCOC(=O)C(C)(C)C)OCOC(=O)C(C)(C)C)OCOC(=O)C(C)(C)C)CO (centres undefined)

SMILES: COP(=O)(CCCC/C=C(\C)CO)OC
Activity [9]: inactive

SMILES: C/C(=C\CCCCP(=O)([O-])[O-])CO.[Na+].[Na+]
IC50 [3]: 4.62 mM
Activity [9]: inactive
EC50 [2]: Not Active
IC50 [4]: 1.07 mM
IC50 [5]: 5.35 mM
EC50 [14]: Not Active
IC50 [6]: 3.24 mM
IC50 [7]: 3.43 mM
IC50 [8]: 3.72 mM

Activity [9]: inactive
EC50 [2]: Not Active
remaining at 6 h, 10 µM [11]: 44%
EC50 [14]: Not Active
Activity [15]: 28.1%
remaining at 24 h, 10 µM [13]: < 1%
SMILES: C/C(=C\CCCCP(=O)(OCOC(=O)C(C)(C)C)OCOC(=O)C(C)(C)C)CO
Drug uptake [12]: 44%

SMILES: C/C(=C\CCP(=O)(O)OP(=O)(O)O)CO
IC50 [1]: 0.00787 mM
EC50 ([2]; read-out: EC50): 2 nM
IC50 [4]: 0.00787 mM
